Source: ChEMBL document CHEMBL1129346, “First examples of peptidomimetic inhibitors of interleukin-1 beta converting enzyme” (J Med Chem, 1996)

Columns and labels:
Caspase-1 (Homo sapiens) [1] = molecular target: T1, Caspase-1 (Homo sapiens) (UniProt P29466); assay: Second order rate constant of inactivation for compound was measured against Interleukin-1-beta converting enzyme partially purified from THP-1 cells
T1 sequence (whole entry): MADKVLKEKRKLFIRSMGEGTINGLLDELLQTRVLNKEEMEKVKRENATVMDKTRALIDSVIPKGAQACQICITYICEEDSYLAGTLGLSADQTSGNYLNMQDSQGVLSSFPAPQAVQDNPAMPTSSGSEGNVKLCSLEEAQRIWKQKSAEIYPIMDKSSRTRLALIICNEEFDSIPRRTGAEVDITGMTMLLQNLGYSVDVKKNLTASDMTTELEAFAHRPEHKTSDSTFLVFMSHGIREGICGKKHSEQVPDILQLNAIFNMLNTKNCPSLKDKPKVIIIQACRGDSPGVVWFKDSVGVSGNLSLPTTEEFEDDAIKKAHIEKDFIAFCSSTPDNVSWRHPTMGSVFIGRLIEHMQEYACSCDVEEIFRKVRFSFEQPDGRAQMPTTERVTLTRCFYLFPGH
How it was run: (§1)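 ICE was partially purified from THP-1 cells by DEAE-Sephacel and Sephadex G-75 steps. Fluorescence progress curves were recorded at 37 °C over 30 min, and the nonlinear curves were analysed by the Tian–Tsou method. Standard error was <10%.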

Caspase-1 (Homo sapiens) [2] = molecular target: T1, Caspase-1 (Homo sapiens); assay: The binding affinity of compound was measured against Interleukin-1-beta converting enzyme in monocytic cells; type: cell-based
How it was run: as §1, with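 “steps. The assay buffer was 10 mM HEPES pH 7.5 with 25% glycerol and 1 mM DTT, and the substrate was 10 μM Suc-Tyr-Val-Ala-Asp-AMC.” for “steps.”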

SMILES | k obs / 1 (Caspase-1 (Homo sapiens) [1]) [M⁻¹ s⁻¹] | k obs / 1 (Caspase-1 (Homo sapiens) [2]) [M⁻¹ s⁻¹]
Cc1ncc(NC(=O)OCc2ccccc2)c(=O)n1CC(=O)N[C@@H](CC(=O)O)C(=O)COc1cc(C(F)(F)F)nn1-c1ccccc1 | 95000 | –
CN(C)CCCCCC(=O)Nc1cnc(-c2ccc(F)cc2)n(CC(=O)N[C@@H](CC(=O)O)C(=O)COC(=O)c2c(Cl)cccc2Cl)c1=O | 90000 | –
Nc1cnc(-c2ccc(F)cc2)n(CC(=O)N[C@@H](CC(=O)O)C(=O)COC(=O)c2c(Cl)cccc2Cl)c1=O | 36000 | –
O=C(O)C[C@H](NC(=O)Cn1c(-c2ccc(F)cc2)ncc(NC(=O)c2ccco2)c1=O)C(=O)COC(=O)c1c(Cl)cccc1Cl | 46000 | –
CC(C)[C@H](NC(=O)OCc1ccccc1)C(=O)N[C@@H](C)C(=O)N[C@@H](CC(=O)O)C(=O)COC(=O)c1c(Cl)cccc1Cl | 432000 | –

Second part, the compound after the results:

k obs / 1 (Caspase-1 (Homo sapiens) [1]) [M⁻¹ s⁻¹] | k obs / 1 (Caspase-1 (Homo sapiens) [2]) [M⁻¹ s⁻¹] | SMILES
90000 | – | O=C(O)C[C@H](NC(=O)Cn1c(-c2ccc(F)cc2)ncc(NS(=O)(=O)c2ccccc2)c1=O)C(=O)COC(=O)c1c(Cl)cccc1Cl
– | 145000 | O=C(O)C[C@H](NC(=O)Cn1c(-c2ccc(F)cc2)ncc(NC(=O)OCc2ccccc2)c1=O)C(=O)COP(=O)(c1ccccc1)c1ccccc1
145000 | – | O=C(O)C[C@H](NC(=O)Cn1c(-c2cccnc2)ncc(NC(=O)OCc2ccccc2)c1=O)C(=O)COc1cc(C(F)(F)F)nn1-c1ccccc1
268000 | – | O=C(O)C[C@H](NC(=O)Cn1c(-c2ccc(F)cc2)ncc(NC(=O)OCc2ccccc2)c1=O)C(=O)COC(=O)c1c(Cl)cccc1Cl
– | 157000 | O=C(O)C[C@H](NC(=O)Cn1c(-c2ccc(F)cc2)ncc(NC(=O)OCc2ccccc2)c1=O)C(=O)COc1cc(C(F)(F)F)nn1-c1ccccc1
148000 | – | O=C(O)C[C@H](NC(=O)Cn1c(-c2ccc(F)cc2)ncc(NC(=O)NCc2ccccc2)c1=O)C(=O)COC(=O)c1c(Cl)cccc1Cl
